Experimental data as given in ChEMBL document CHEMBL1138446, “The design, synthesis, and antiviral activity of monofluoro and difluoro analogues of 4'-azidocytidine against hepatitis C virus replication: the discovery of 4'-azido-2'-deoxy-2'-fluorocytidine and 4'-azido-2'-dideoxy-2',2'-difluorocytidine” (J Med Chem, 2009).

How the values were obtained:
[1] = Antiproliferative activity against human 2209-23 cells assessed as [3H]thymidine incorporation by scintillation proximity assay; type: cell-based
Outline: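 Proliferation of the GT-1b stable replicon line 2209-23 was measured as tritiated thymidine incorporation into cellular DNA by scintillation proximity assay. Values are reported as IC50.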

[2] = Cytotoxicity against human 2209-23 cells assessed as cell viability by WST-1 assay; type: cell-based
Outline: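 Viability of the same 2209-23 replicon cells was measured by the WST-1 assay. Values are reported as CC50.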

Hepatitis C virus = assay: Antiviral activity against HCV 1b infected in human 2209-23 cells by replicon assay; type: functional, organism-based, Hepacivirus hominis
[3] = Inhibition of HCV NS5B polymerase-mediated RNA synthesis; parameters: species or system Hepacivirus hominis

| EC50 (Hepatitis C virus) | EC50 [3] | Structure (SMILES) | IC50 [1] | CC50 [2] |
| --- | --- | --- | --- | --- |
| 4.02 µM |  | [N-]=[N+]=N[C@]1(CO)O[C@@H](n2ccc(N)nc2=O)[C@H](F)[C@@H]1O | > 100 µM | > 100 µM |
| 0.171 µM |  | [N-]=[N+]=N[C@]1(CO)O[C@@H](n2ccc(N)nc2=O)[C@@H](O)[C@@H]1O | > 100 µM | > 1000 µM |
| > 100 µM |  | [N-]=[N+]=N[C@]1(CO)O[C@@H](n2ccc(N)nc2=O)[C@H](O)[C@H]1F |  | > 100 µM |

Second part, the compound before the results:

| Structure (SMILES) | EC50 (Hepatitis C virus) | EC50 [3] | IC50 [1] | CC50 [2] |
| --- | --- | --- | --- | --- |
| Nc1ccn([C@@H]2O[C@H](CO)[C@@H](O)[C@@H]2F)c(=O)n1 | 0.114 µM |  | 0.174 µM | > 100 µM |
| [N-]=[N+]=N[C@]1(CO)O[C@@H](n2ccc(N)nc2=O)[C@H](O)[C@@H]1F | > 100 µM |  |  | > 100 µM |
| [N-]=[N+]=N[C@]1(CO)O[C@@H](n2ccc(N)nc2=O)C(F)(F)[C@@H]1O | 0.066 µM |  |  | > 100 µM |
| [N-]=[N+]=N[C@]1(CO)O[C@@H](n2ccc(N)nc2=O)[C@H](O)[C@@H]1O [4'-AZIDOCYTIDINE] | 1.28 µM | 1.28 µM | > 100 µM | > 2000 µM |
| [N-]=[N+]=N[C@]1(CO)O[C@@H](n2ccc(N)nc2=O)[C@@H](F)[C@@H]1O [RO-0622] | 0.024 µM |  | > 100 µM | > 100 µM |
